These results are taken from ChEMBL document CHEMBL1146574, “A novel 5-HT receptor ligand and related cytotoxic compounds from an acid mine waste extremophile” (J Nat Prod, 2003).

The subject of one data set is Artemia. Put plainly: Toxicity against brine shrimp. Format: organism-based. The conditions noted are these: in vivo.
Data set [1] addresses 5-hydroxytryptamine receptor 2A (Rattus norvegicus) (UniProt P14842). The data set is described as follows: Displacement of [3H]ketanserin from rat 5HT2A receptor expressed in mouse NIH3T3 cells assessed as bound radiolabeled ligand remaining by liquid scintillation relative to control. It is filed as cell-based. The gist of the method:
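Crude membranes from confluent NIH 3T3 cells stably expressing rat 5-HT2A receptor (DMEM, 10% calf serum, geneticin), prepared freshly in 50 mM Tris, 4 mM CaCl2, 10 µM pargyline, pH 7.4. Tritiated ligand 0.5 nM final; nonspecific binding with 10 µM 5-HT; test compounds at 100 µM. Triplicate 1 mL reactions, 30 min at 30 °C. Glass-fiber filtration, scintillation counting, reported as percent of control binding.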
(In general: Loss of bound radioactivity is the signal in a displacement assay; it reports binding, not function.)

Chain of 5-hydroxytryptamine receptor 2A (Rattus norvegicus) (P14842 whole entry): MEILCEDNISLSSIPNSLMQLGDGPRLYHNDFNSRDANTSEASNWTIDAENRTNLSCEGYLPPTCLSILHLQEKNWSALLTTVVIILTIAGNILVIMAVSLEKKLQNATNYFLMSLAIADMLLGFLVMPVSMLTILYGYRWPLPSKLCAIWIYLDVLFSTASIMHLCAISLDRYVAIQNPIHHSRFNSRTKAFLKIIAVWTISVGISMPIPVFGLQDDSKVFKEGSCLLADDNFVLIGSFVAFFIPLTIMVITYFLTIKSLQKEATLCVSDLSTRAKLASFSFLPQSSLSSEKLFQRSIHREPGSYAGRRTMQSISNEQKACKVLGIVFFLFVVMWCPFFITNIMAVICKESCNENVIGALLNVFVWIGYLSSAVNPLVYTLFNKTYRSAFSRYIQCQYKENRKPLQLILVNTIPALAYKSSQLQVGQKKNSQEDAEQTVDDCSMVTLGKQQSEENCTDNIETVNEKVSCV

In the case of `CC(C)=CCOc1ccc(CCO)cc1` [ETROGOL], the Activity result is “Toxic” in the data set on Artemia and 85% in data set [1].

`C=C(C)[C@@H]1CC[C@@](C)(O)[C@H]2CC[C@H](C)[C@@H]2C1`: the Activity result in the data set on Artemia is on record as “Non-toxic”.

For `COC(=O)C(Cc1ccc(OCC=C(C)C)cc1)NC(C)=O` (stereo not given), the Activity in data set [1] was found to be 85%.

For `CC(=O)OCCc1ccc(OCC=C(C)C)cc1` [ETROGOL ACETATE], the results for the Activity result (with Artemia; in data set [1]) were “Toxic” and 11%, respectively.

For the molecule `C[C@H]1CC[C@H]2[C@H]1C[C@]1([C@@H](C)CO)CC[C@]2(C)O1`, the Activity entry with Artemia is listed as “Non-toxic”.

`C[C@H]1CC[C@H]2[C@H]1C[C@H](C(C)(C)O)CC[C@@]2(C)O`: the Activity result in the data set on Artemia is on record as “Non-toxic”.

Turning to `CC(=O)NC(Cc1ccc(OCC=C(C)C)cc1)C(=O)O` (stereo not given), the Activity entry in the data set with Artemia was “Toxic”; in data set [1], 85%.
